Measured values published in ChEMBL document CHEMBL1138626, “Synthesis and biological evaluation of reversible inhibitors of IdeS, a bacterial cysteine protease and virulence determinant” (Bioorg Med Chem, 2009).
Activity calls are given as the source filed them. The calls are words filed in the database; no cut-off is given here.

Test system: Streptococcus pyogenes
Experiment: Inhibition of Streptococcus pyogenes IdeS assessed as blockade of enzyme-mediated degradation of human polyclonal immunoglobulin G by SDS-PAGE method
Outline: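 IdeS expressed in E. coli and purified, diluted in PBS pH 7.4 (1 mg/mL), preincubated 30 min at room temperature in the dark with compound in DMSO (10 mg/mL stock, 100× excess). Human polyclonal IgG (1 mg/mL in PBS) then added, 1 h at 37 °C. Samples boiled in reducing SDS sample buffer (4% SDS, 5% 2-mercaptoethanol), cleavage read on 4–20% SDS–PAGE.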

SMILES	Activity
Cc1ccc(S(=O)(=O)NC(CC=O)C(C)C)cc1 (single isomer, unassigned)	Active
Cc1ccc(S(=O)(=O)N[C@H](CO)CCCCN)cc1	inactive
Cc1ccc(S(=O)(=O)N[C@@H](Cc2ccccc2)C(=O)CCl)cc1	Active
CCCC[C@@H](CC=O)NS(=O)(=O)c1ccc(C)cc1	Active
Cc1ccc(S(=O)(=O)N[C@@H](CCCCN)C(=O)CCl)cc1	Active
Cc1ccc(S(=O)(=O)N[C@H](CN=[N+]=[N-])Cc2ccccc2)cc1	Active
Cc1ccc(S(=O)(=O)N[C@H](CO)C(C)C)cc1	inactive
Cc1ccc(S(=O)(=O)N[C@H](CO)Cc2ccccc2)cc1	inactive
CCCC[C@@H](COS(=O)(=O)c1ccc(C)cc1)NS(=O)(=O)c1ccc(C)cc1	inactive
Cc1ccc(S(=O)(=O)N[C@H](CN=[N+]=[N-])C(C)C)cc1	Active
Cc1ccc(S(=O)(=O)N[C@H](CC=O)CCCCNC(=O)OC(C)(C)C)cc1	Active
Cc1ccc(S(=O)(=O)N[C@H](COS(=O)(=O)c2ccc(C)cc2)Cc2ccccc2)cc1	inactive
Cc1ccc(S(=O)(=O)N[C@H](COS(=O)(=O)c2ccc(C)cc2)C(C)C)cc1	inactive
Cc1ccc(S(=O)(=O)N[C@@H](CCCCNC(=O)OC(C)(C)C)CN=[N+]=[N-])cc1	inactive
CCCC[C@H]1CN1S(=O)(=O)c1ccc(C)cc1 (stereo partly drawn)	inactive
Cc1ccc(S(=O)(=O)N2C[C@@H]2C(C)C)cc1 (stereo partly drawn)	inactive
CCCC[C@@H](CO)NS(=O)(=O)c1ccc(C)cc1	inactive
Cc1ccc(S(=O)(=O)N[C@@H](CCCCN)CN=[N+]=[N-])cc1	inactive
CCCC[C@@H](CC#N)NS(=O)(=O)c1ccc(C)cc1	Active
CCCC[C@@H](CN=[N+]=[N-])NS(=O)(=O)c1ccc(C)cc1	Active
Cc1ccc(S(=O)(=O)N[C@H](CC=O)Cc2ccccc2)cc1	Active
Cc1ccc(S(=O)(=O)N[C@H](CO)CCCCNC(=O)OC(C)(C)C)cc1	inactive
Cc1ccc(S(=O)(=O)N[C@@H](CCCCNC(=O)OC(C)(C)C)COS(=O)(=O)c2ccc(C)cc2)cc1	inactive
